Test results reported in ChEMBL document CHEMBL1133476, “Nitrosothiol esters of diclofenac: synthesis and pharmacological characterization as gastrointestinal-sparing prodrugs” (J Med Chem, 2000).

Key:
Rattus norvegicus [1] = species on record: Rattus norvegicus; test: Gastric toxicity was measured in rats.; assay type: organism-based; details: in vivo
How it was run: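 Male Sprague-Dawley rats (180-200 g), fasted 24 h with water ad libitum. Single gavage of 100 µmol/kg at 5 mL/kg in 0.5% methocel/5% or 50% PEG-400, 5-10 rats/group. Fasting continued for 18 h, then CO₂ euthanasia. Stomach lesions scored in mm; mean ± SEM.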

Mus musculus [2] = test: Level of plasma diclofenac in mice after oral administration of 20 umol/kg of prodrug; assay type: ADME, organism-based; details: in vivo
How it was run: (§1)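 Male CD-1 mice, fasted overnight (≈17 h), given 20 µmol/kg orally by gavage as a suspension in 0.5% methocel/5% or 50% PEG-400. Ketamine/xylazine anesthesia, then cardiac-puncture heparinized blood at 30, 60 and 120 min, a separate group per time point. Plasma diclofenac measured by HPLC with UV detection against authentic standard, meclofenamic acid internal standard.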

Mus musculus [3] = species on record: Mus musculus; test: Analgesic effect measured as % inhibition in PBQ-induced writhing test in mice.; assay type: functional; set-up: concentration or dose not given beside the values
How it was run: (§2)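 Male CD-1 mice (20-25 g), fasted overnight (≈17 h) with water ad libitum. Oral gavage of 100 µmol/kg as a suspension in 0.5% methocel with 5% or 50% PEG-400, 2.5 mL/kg, at least 9 mice/group. PBQ 2 mg/kg ip at 1 h after dosing; writhes counted over 5 min, starting 5 min after PBQ. Read-out is % inhibition of writhing vs vehicle; ratio = % inhibition with the test article / % inhibition with diclofenac, both at 100 µmol/kg po.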

[4] = Activity ratio is the percent inhibition in writhing test at 100 umol/kg, po to that of diclofenac at 100 umol/kg, po administration; assay type: functional; how it was run: as §2
Rattus norvegicus [5] = test: Antiinflammatory effect measured as % inhibition in carrageenan induced paw edema test in rat.; assay type: functional
How it was run: (§3)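 Male Sprague-Dawley rats (200-250 g), fasted overnight (≈17 h) with water ad libitum. Dosed 100 µmol/kg by gavage at 5 mL/kg in 0.5% methocel/5% or 50% PEG-400, at least 5 rats/group. At 1 h, 50 µL of 1% carrageenan injected subplantar into the right […] paw. Paw volume read by water displacement at 0 and 3 h. Result is % inhibition of the volume increase; ratio relative to diclofenac at the same dose.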

[6] = Activity ratio is the percent inhibition of paw volume increase at 100 umol/kg, po to that of diclofenac at 100 umol/kg, po administration; assay type: functional; how it was run: as §3
Mus musculus [7] = test: Level of plasma diclofenac in mice after oral administration; assay type: ADME, organism-based; details: in vivo; how it was run: as §1

Concentration_Plasma (Mus musculus [2]) [nM ml-1] | Structure (SMILES) | Gastric lesion score (Rattus norvegicus [1]) | Inhibition (Mus musculus [3]) [%] | Ratio [4] | further results
– | O=C(Cc1ccccc1Nc1c(Cl)cccc1Cl)OCC1(S)CCCCC1 | 6.7 mm | – | – | –
– | CN(CCCOC(=O)Cc1ccccc1Nc1c(Cl)cccc1Cl)CC1(S)CCCCC1 | 28.3 mm | – | – | –
– | CN(CCOC(=O)Cc1ccccc1Nc1c(Cl)cccc1Cl)CC1(S)CCCCC1 | 10.2 mm | – | – | –
4.5 | CCN(CCCOC(=O)Cc1ccccc1Nc1c(Cl)cccc1Cl)CC1(SN=O)CCCCC1 | – | – | – | –
19.8 | CC(C)(COC(=O)Cc1ccccc1Nc1c(Cl)cccc1Cl)SN=O | 0.7 mm | 32 | 0.4 | –
5.9 | CN(CCCCOC(=O)Cc1ccccc1Nc1c(Cl)cccc1Cl)CC1(SN=O)CCCCC1 | – | – | – | –
2.4 | CN(CCCCCOC(=O)Cc1ccccc1Nc1c(Cl)cccc1Cl)CC1(SN=O)CCCCC1 | – | – | – | –
15.3 | O=NSC1(COC(=O)Cc2ccccc2Nc2c(Cl)cccc2Cl)CCCCC1 | 2 mm | 58 | 0.7 | –
6.8 | O=NSC1(CN(CCCOC(=O)Cc2ccccc2Nc2c(Cl)cccc2Cl)Cc2ccccc2)CCCCC1 | – | – | – | –
7.4 | CN(CCCOC(=O)Cc1ccccc1Nc1c(Cl)cccc1Cl)CC1(SN=O)CCCCC1 | 0.7 mm | 53 | 0.6 | Inhibition (Rattus norvegicus [5]): 58%; Ratio [6]: 1.1
13.4 | CCC(CC)(COC(=O)Cc1ccccc1Nc1c(Cl)cccc1Cl)SN=O | 0.4 mm | 95 | 1.1 | –
5.5 | CN(CCOC(=O)Cc1ccccc1Nc1c(Cl)cccc1Cl)CC1(SN=O)CCCCC1 | 1.1 mM | 70 | 0.8 | Inhibition (Rattus norvegicus [5]): 55%; Ratio [6]: 1
– | O=C([O-])Cc1ccccc1Nc1c(Cl)cccc1Cl.[Na+] [DICLOFENAC SODIUM] | – | – | – | Concentration_Plasma (Mus musculus [7]): 23.9 nM ml-1
– | O=C(O)Cc1ccccc1Nc1c(Cl)cccc1Cl [DICLOFENAC] | – | 84 | – | Inhibition (Rattus norvegicus [5]): 53%
